Reference: ChEMBL document CHEMBL4732019, “Collaborative virtual screening to elaborate an imidazo[1,2-a]pyridine hit series for visceral leishmaniasis” (RSC Med Chem, 2021)

Legend:
[1] = Drug uptake in BALB/c mouse plasma at 50 mg/kg, po measured after 24 hrs by LC/MS/MS analysis; format: ADME, organism-based; details: in vivo
[2] = Kinetic solubility of the compound at 200 uM incubated for 24 hrs at pH 2 by HPLC/UV analysis; format: physicochemical; details: buffer, pH 2, 24 h
Summary of the method: (§1)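 Shake-flask method: 10 mM DMSO stock diluted to 200 μM in phosphate buffer pH 2.0 or pH 7.4 (2% DMSO final). Shaken at 500 rpm, 24 h, room temperature, then filtered through polycarbonate membrane. Filtrate quantified by HPLC-UV against 1, 20 and 200 μM standards injected in duplicate.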

[3] = Kinetic solubility of the compound at 200 uM incubated for 24 hrs at pH 7.4 by HPLC/UV analysis; format: physicochemical; details: buffer, pH 7.4, 24 h; summary of the method: as §1

Drug uptake [1]	Kinetic_solubility [2] [µg/mL]	Kinetic_solubility [3] [µg/mL]	Structure (SMILES)
Not Active			COc1ccn2c(Nc3cc(F)cc(F)c3)c(-c3ccccn3)nc2c1
	> 76	> 76	COc1ccn2c(Nc3ccc(F)cn3)c(-c3ccccn3)nc2c1
	> 76	< 0.5	Clc1ccc2nc(-c3ccccn3)c(Nc3ccc4c(c3)OCCO4)n2c1
	67	< 0.5	Cc1ccn2c(NC3CCCC3)c(-c3ccc(N(C)C)cc3)nc2c1
	72	8	Cc1ccc2nc(-c3ccccn3)c(Nc3ccc4c(c3)OCCO4)n2c1
	73	< 0.5	Cc1ccn2c(Nc3ccc(F)cc3)c(-c3ccccn3)nc2c1
